According to ChEMBL document CHEMBL4304792, “Cinnamonitrile Adjuvants Restore Susceptibility to β-Lactams against Methicillin-Resistant Staphylococcus aureus” (ACS Med Chem Lett, 2019):
≈ marks a conversion by molar mass, not a printed value. Calls of active or inactive are those of the source. The rule behind the calls is not given here.

Legend:
Staphylococcus aureus [1] = experiment: Antibacterial activity against Staphylococcus aureus NRS70 measured after 16 to 20 hrs in absence of 2% NaCl by microdilution broth method
Staphylococcus aureus [2] = experiment: Potentiation of oxacillin induced antibacterial activity against Staphylococcus aureus NRS70 assessed as oxacillin MIC at 20 uM measured after 16 to 20 hrs in presence of 2% NaCl by microdilution broth method (reference value: 64 mg/L); type: functional
Staphylococcus aureus [3] = experiment: Antibacterial activity against Staphylococcus aureus MW2 NRS123 measured after 16 to 20 hrs in presence of 2% NaCl by microdilution broth method; type: functional
Staphylococcus aureus [4] = experiment: Potentiation of oxacillin induced antibacterial activity against Staphylococcus aureus USA200-NRS383 assessed as oxacillin MIC at 16 uM measured after 16 to 20 hrs in presence of 2% NaCl by microdilution broth method (reference value: 128 mg/L); type: functional
Staphylococcus aureus [5] = experiment: Potentiation of oxacillin induced antibacterial activity against methicillin susceptible Staphylococcus aureus NRS72 assessed as reduction in oxacillin MIC at 20 uM measured after 16 to 20 hrs in presence of 2% NaCl by microdilution broth method; type: functional
Method in brief: (§1)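 Oxacillin MIC was measured against methicillin-susceptible strains with the adjuvant fixed at 20 μM. Potentiation was expressed as fold reduction of the oxacillin MIC relative to oxacillin alone.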

Staphylococcus aureus [6] = experiment: Potentiation of oxacillin induced antibacterial activity against Staphylococcus aureus NRS384 assessed as oxacillin MIC at 20 uM measured after 16 to 20 hrs in presence of 2% NaCl by microdilution broth method (reference value: 32 mg/L); type: functional
Staphylococcus aureus [7] = experiment: Potentiation of oxacillin induced antibacterial activity against Staphylococcus aureus USA200-NRS383 assessed as oxacillin MIC at 20 uM measured after 16 to 20 hrs in presence of 2% NaCl by microdilution broth method (reference value: 128 mg/L); type: functional
Staphylococcus aureus [8] = experiment: Antibacterial activity against Staphylococcus aureus Mu50 NRS1 measured after 16 to 20 hrs in presence of 2% NaCl by microdilution broth method; type: functional
Staphylococcus aureus [9] = experiment: Potentiation of oxacillin induced antibacterial activity against Staphylococcus aureus NRS384 assessed as oxacillin MIC at 8 uM measured after 16 to 20 hrs in presence of 2% NaCl by microdilution broth method (reference value: 32 mg/L); type: functional
HeLa = experiment: Cytotoxicity against human HeLa cells by XTT assay; type: cell-based
Method in brief: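 HeLa human cervical cancer cells were exposed to the compounds. Viability was read by XTT colorimetric assay, and IC50 was reported in μM and mg·L–1.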

Staphylococcus aureus [10] = experiment: Antibacterial activity against Staphylococcus aureus USA200-NRS383 measured after 16 to 20 hrs in presence of 2% NaCl by microdilution broth method; type: functional
Staphylococcus aureus [11] = experiment: Potentiation of oxacillin induced antibacterial activity against methicillin susceptible Staphylococcus aureus NRS77 assessed as reduction in oxacillin MIC at 20 uM measured after 16 to 20 hrs in presence of 2% NaCl by microdilution broth method; type: functional
Method in brief: as §1

Staphylococcus aureus [12] = experiment: Potentiation of oxacillin induced antibacterial activity against Staphylococcus aureus NRS119 assessed as oxacillin MIC at 20 uM measured after 16 to 20 hrs in presence of 2% NaCl by microdilution broth method (reference value: 256 mg/L); type: functional
Staphylococcus aureus [13] = experiment: Potentiation of oxacillin induced antibacterial activity against Staphylococcus aureus NRS70 assessed as oxacillin MIC at 16 uM measured after 16 to 20 hrs in presence of 2% NaCl by microdilution broth method (reference value: 64 mg/L); type: functional
Staphylococcus aureus [14] = experiment: Potentiation of oxacillin induced antibacterial activity against Staphylococcus aureus MW2 NRS123 assessed as oxacillin MIC at 8 uM measured after 16 to 20 hrs in presence of 2% NaCl by microdilution broth method (reference value: 16 mg/L); type: functional
Staphylococcus aureus [15] = experiment: Potentiation of oxacillin induced antibacterial activity against methicillin susceptible Staphylococcus aureus NRS11 assessed as reduction in oxacillin MIC at 20 uM measured after 16 to 20 hrs in presence of 2% NaCl by microdilution broth method; type: functional
Method in brief: as §1

Staphylococcus aureus [16] = experiment: Potentiation of oxacillin induced antibacterial activity against Staphylococcus aureus Mu50 NRS1 assessed as oxacillin MIC at 8 uM measured after 16 to 20 hrs in presence of 2% NaCl by microdilution broth method (reference value: 256 mg/L); type: functional
Staphylococcus aureus [17] = experiment: Potentiation of oxacillin induced antibacterial activity against Staphylococcus aureus USA100-NRS382 assessed as oxacillin MIC at 16 uM measured after 16 to 20 hrs in presence of 2% NaCl by microdilution broth method (reference value: 64 mg/L); type: functional
Staphylococcus aureus [18] = experiment: Potentiation of oxacillin induced antibacterial activity against Staphylococcus aureus NRS70 assessed as oxacillin MIC at 8 uM measured after 16 to 20 hrs in presence of 2% NaCl by microdilution broth method (reference value: 64 mg/L); type: functional
Staphylococcus aureus [19] = experiment: Potentiation of oxacillin induced antibacterial activity against Staphylococcus aureus Mu50 NRS1 assessed as oxacillin MIC at 20 uM measured after 16 to 20 hrs in presence of 2% NaCl by microdilution broth method (reference value: 256 mg/L); type: functional
Staphylococcus aureus [20] = experiment: Potentiation of oxacillin induced antibacterial activity against Staphylococcus aureus USA100-NRS382 assessed as oxacillin MIC at 20 uM measured after 16 to 20 hrs in presence of 2% NaCl by microdilution broth method (reference value: 64 mg/L); type: functional
Staphylococcus aureus [21] = experiment: Potentiation of oxacillin induced antibacterial activity against Staphylococcus aureus MRSA252 assessed as oxacillin MIC at 20 uM measured after 16 to 20 hrs in presence of 2% NaCl by microdilution broth method (reference value: 256 mg/L); type: functional
Staphylococcus aureus [22] = experiment: Potentiation of oxacillin induced antibacterial activity against Staphylococcus aureus NRS384 assessed as oxacillin MIC at 16 uM measured after 16 to 20 hrs in presence of 2% NaCl by microdilution broth method (reference value: 32 mg/L); type: functional
Staphylococcus aureus [23] = experiment: Antibacterial activity against Staphylococcus aureus USA100-NRS382 measured after 16 to 20 hrs in presence of 2% NaCl by microdilution broth method; type: functional
Staphylococcus aureus [24] = experiment: Potentiation of oxacillin induced antibacterial activity against Staphylococcus aureus MW2 NRS123 assessed as oxacillin MIC at 16 uM measured after 16 to 20 hrs in presence of 2% NaCl by microdilution broth method (reference value: 16 mg/L); type: functional
Staphylococcus aureus [25] = experiment: Antibacterial activity against Staphylococcus aureus NRS384 measured after 16 to 20 hrs in presence of 2% NaCl by microdilution broth method; type: functional
Staphylococcus aureus [26] = experiment: Antibacterial activity against Staphylococcus aureus NRS119 measured after 16 to 20 hrs in presence of 2% NaCl by microdilution broth method; type: functional
Staphylococcus aureus [27] = experiment: Antibacterial activity against Staphylococcus aureus MRSA252 measured after 16 to 20 hrs in presence of 2% NaCl by microdilution broth method; type: functional
Staphylococcus aureus [28] = experiment: Potentiation of oxacillin induced antibacterial activity against Staphylococcus aureus USA200-NRS383 assessed as oxacillin MIC at 8 uM measured after 16 to 20 hrs in presence of 2% NaCl by microdilution broth method (reference value: 128 mg/L); type: functional

Compound | MIC (Staphylococcus aureus [1]) [µg/mL] | MIC (Staphylococcus aureus [2]) | MIC (Staphylococcus aureus [3]) [µg/mL] | fold change (FC) (Staphylococcus aureus [5]) | MIC (Staphylococcus aureus [6]) [µg/mL] | MIC (Staphylococcus aureus [8]) [µg/mL] | MIC (Staphylococcus aureus [9]) [µg/mL] | IC50 (HeLa) [µM] | MIC (Staphylococcus aureus [10]) [µg/mL] | fold change (FC) (Staphylococcus aureus [11]) | MIC (Staphylococcus aureus [12]) | MIC (Staphylococcus aureus [13]) [µg/mL] | MIC (Staphylococcus aureus [14]) [µg/mL] | fold change (FC) (Staphylococcus aureus [15]) | MIC (Staphylococcus aureus [16]) [µg/mL] | MIC (Staphylococcus aureus [17]) [µg/mL] | MIC (Staphylococcus aureus [18]) [µg/mL] | MIC (Staphylococcus aureus [19]) [µg/mL] | MIC (Staphylococcus aureus [20]) [µg/mL] | MIC (Staphylococcus aureus [21]) | also measured
CS(=O)(=O)/C(C#N)=C/c1cc(-c2ccc(Cl)c(Cl)c2)ccc1F | 16 (≈ 43.2 µM) | 0.12 µg/mL | 16 | 2 - 10 | 4 | 16 | 8 | 130 | 16 | 2 - 10 | 0.12 µg/mL | 2 | 1 | 2 - 10 | 128 | 2 | 16 | 2 | 1 | 128 µg/mL | MIC (Staphylococcus aureus [4]): ≥ 128 µg/mL; MIC (Staphylococcus aureus [7]): ≥ 128 µg/mL; MIC (Staphylococcus aureus [22]): 8 µg/mL; MIC (Staphylococcus aureus [23]): 32 µg/mL; MIC (Staphylococcus aureus [24]): 0.5 µg/mL; MIC (Staphylococcus aureus [25]): 16 µg/mL; MIC (Staphylococcus aureus [26]): 16 µg/mL; MIC (Staphylococcus aureus [27]): 16 µg/mL; MIC (Staphylococcus aureus [28]): ≥ 128 µg/mL
CS(=O)(=O)/C(C#N)=C/c1c(F)ccc(Cc2ccc(Cl)c(Cl)c2)c1F | 8 (≈ 19.9 µM) | Active | 16 | 2 - 10 | ≤ 0.03 | 16 | 32 | 92 | 16 | 2 - 10 | Active | 0.5 | ≥ 16 | 2 - 10 | 16 | 1 | 64 | ≤ 0.03 | ≤ 0.03 | 64 µg/mL | MIC (Staphylococcus aureus [2]; record 2): ≤ 0.03 µg/mL; MIC (Staphylococcus aureus [4]): ≥ 128 µg/mL; MIC (Staphylococcus aureus [7]): ≥ 128 µg/mL; MIC (Staphylococcus aureus [22]): 0.5 µg/mL; MIC (Staphylococcus aureus [23]): 16 µg/mL; MIC (Staphylococcus aureus [24]): 0.5 µg/mL; MIC (Staphylococcus aureus [25]): 16 µg/mL; MIC (Staphylococcus aureus [26]): 16 µg/mL; MIC (Staphylococcus aureus [27]): 16 µg/mL; MIC (Staphylococcus aureus [28]): ≥ 128 µg/mL
CS(=O)(=O)/C(C#N)=C/c1cc(Cc2ccc(Cl)c(Cl)c2)ccc1F | 8 (≈ 20.8 µM) | ≤ 0.03 µg/mL | ≥ 64 | 2 - 10 | 0.06 | ≥ 64 | 2 | 125 | ≥ 64 | 2 - 10 | ≤ 0.03 µg/mL | 0.5 | 4 | 2 - 10 | 8 | 1 | 8 | 1 | 0.25 | 128 µg/mL | MIC (Staphylococcus aureus [4]): ≥ 128 µg/mL; MIC (Staphylococcus aureus [7]): ≥ 128 µg/mL; MIC (Staphylococcus aureus [22]): 0.25 µg/mL; MIC (Staphylococcus aureus [23]): ≥ 64 µg/mL; MIC (Staphylococcus aureus [24]): 0.5 µg/mL; MIC (Staphylococcus aureus [25]): 32 µg/mL; MIC (Staphylococcus aureus [26]): 16 µg/mL; MIC (Staphylococcus aureus [27]): 32 µg/mL; MIC (Staphylococcus aureus [28]): ≥ 128 µg/mL
CS(=O)(=O)/C(C#N)=C/c1cc(Cc2ccc(Cl)c(Cl)c2)ccc1OC(F)(F)F | 8 (≈ 17.8 µM) | Active | ≥ 64 | 2 - 10 | ≤ 0.03 | 32 | 0.25 | 73 | 32 | 2 - 10 | Active | ≤ 0.03 | 0.5 | 2 - 10 | 8 | 0.06 | 0.25 | ≤ 0.03 | ≤ 0.03 | Active | MIC (Staphylococcus aureus [2]; record 2): ≤ 0.03 µg/mL; MIC (Staphylococcus aureus [22]): 0.03 µg/mL; MIC (Staphylococcus aureus [23]): ≥ 64 µg/mL; MIC (Staphylococcus aureus [24]): 0.12 µg/mL; MIC (Staphylococcus aureus [25]): 16 µg/mL; MIC (Staphylococcus aureus [26]): 8 µg/mL; MIC (Staphylococcus aureus [27]): 8 µg/mL; MIC (Staphylococcus aureus [28]): ≥ 128 µg/mL
N#C/C(=C\c1cc(Cc2ccc(Cl)c(Cl)c2)ccc1F)S(=O)(=O)c1ccccn1 | 16 (≈ 35.8 µM) | ≤ 0.03 µg/mL | 16 | 2 - 10 | 0.06 | 16 | 0.5 | 87 | 16 | 2 - 10 | 0.12 µg/mL | 0.03 | 0.5 | 2 - 10 | 128 | 0.25 | 4 | ≤ 0.03 | 0.12 | 2 µg/mL | MIC (Staphylococcus aureus [4]): ≥ 128 µg/mL; MIC (Staphylococcus aureus [7]): ≥ 128 µg/mL; MIC (Staphylococcus aureus [22]): 0.12 µg/mL; MIC (Staphylococcus aureus [23]): 16 µg/mL; MIC (Staphylococcus aureus [24]): 0.12 µg/mL; MIC (Staphylococcus aureus [25]): 16 µg/mL; MIC (Staphylococcus aureus [26]): 16 µg/mL; MIC (Staphylococcus aureus [27]): 16 µg/mL; MIC (Staphylococcus aureus [28]): ≥ 128 µg/mL
